Measurements taken from ChEMBL document CHEMBL4732216, “Design and Characterization of an Intracellular Covalent Ligand for CC Chemokine Receptor 2” (J Med Chem, 2021).
Active and inactive are the calls of the source. The rule behind the calls is not given here.

Tests used:
[1] = biological target: T1, C-C chemokine receptor type 2 (Homo sapiens, UniProt P41597); assay: Displacement of [3H]-CCR2-RA from human CCR2b expressed in human U2OS cell membranes incubated for 2 hrs by scintillation counting method; conditions: for Activity: Cell membrane, filed as antagonist
Method in brief: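 U2OS-CCR2 membranes (5–30 μg protein) in 50 mM Tris-HCl pH 7.4, 5 mM MgCl2, 0.1% CHAPS. Coincubation 2 h at 25 °C with competitor 0.01 nM–10 μM and ~6 nM [3H]-CCR2-RA. Nonspecific binding with 10 μM JNJ-27141491. GF/B filtration, scintillation counting, IC50 by sigmoidal fit, Ki by Cheng–Prusoff.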

CHO [2] = assay: (§1) Displacement of [3H]-CCR2-RA-(R) from human CCR2 C232S mutant expressed in CHO cell membranes assessed as radio ligand binding recovery at 10 times IC50 incubated for 2 hrs followed by extensive washing and centrifugation cycles before addition of [3H]-CCR2-RA-[R] for 2 hrs by scintillation counting method; conditions: Cell membrane
[3] = Displacement of [3H]-CCR2-RA-[R] from human CCR2 C75S mutant expressed in CHO cell membranes incubated for 2 hrs by scintillation counting method; set-up: species or system Cell membrane
[4] = biological target: T1, C-C chemokine receptor type 2; assay: Antagonist activity at human CCR2 expressed in human U2OS cell membranes as inhibition of [35S]GTPgammaS binding pre-incubated for 30 mins before CCL2 stimulation and followed by further incubation for 90 mins by scintillation counting method; assay type: functional, Cell membrane; conditions: for inhibition: Cell membrane, filed as antagonist
Method in brief: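 Preincubation 30 min at 25 °C with increasing ligand plus EC80 CCL2 (20 nM). [35S]GTPγS 0.3 nM added for 90 min at 25 °C, then filtration and scintillation counting. Basal without ligand/chemokine; pIC50 by sigmoidal fit.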

[5] = biological target: T1, C-C chemokine receptor type 2; assay: Antagonist activity at human CCR2 expressed in human U2OS cell membranes as [35S]GTPgammaS binding level at 250 nM pre-incubated for 30 mins before CCL2 stimulation and followed by further incubation for 90 mins by scintillation counting method relative to control; assay type: functional; set-up: scale not given: the % may be the effect or the level left; conditions: Cell membrane, filed as antagonist
Method in brief: (§2)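 U2OS-CCR2 membranes (40 μg) preincubated with or without single compound concentration (600 or 250 nM) in 50 mM Tris-HCl pH 7.4/5 mM MgCl2, then four centrifugation/wash cycles (unwashed: final spin only). Resuspended in buffer with NaCl, EDTA, BSA, saponin 0.5 mg/mL, GDP 10 μM and 20 nM CCL2. 30 min at 25 °C, then [35S]GTPγS 0.3 nM 90 min, filtration; expressed relative to CCL2 alone.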
Target sequence in this assay (P41597 whole entry, looked up): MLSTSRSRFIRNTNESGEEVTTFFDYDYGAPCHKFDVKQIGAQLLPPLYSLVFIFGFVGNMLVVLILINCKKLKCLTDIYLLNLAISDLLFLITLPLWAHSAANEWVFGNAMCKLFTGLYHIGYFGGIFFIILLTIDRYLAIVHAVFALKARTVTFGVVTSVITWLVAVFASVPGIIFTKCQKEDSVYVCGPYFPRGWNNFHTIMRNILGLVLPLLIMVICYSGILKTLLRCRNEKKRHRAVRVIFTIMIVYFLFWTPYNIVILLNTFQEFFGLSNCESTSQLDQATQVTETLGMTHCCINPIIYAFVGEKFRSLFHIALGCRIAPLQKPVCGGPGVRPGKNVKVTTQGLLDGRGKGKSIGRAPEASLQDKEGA

[6] = biological target: T1, C-C chemokine receptor type 2; assay: Displacement of [3H]-CCR2-RA-[R] from wild type human CCR2 expressed in CHO cell membranes incubated for 2 hrs by scintillation counting method; set-up: species or system Cell membrane
Target sequence in this assay (P41597 whole entry): as the sequence (P41597 whole entry, looked up) above

[7] = Stability in pH 7.4 Tris-HCl containing 5 mM MgCl2 and 0.1% CHAPS assessed as intact compound level measured at room temperature; assay type: physicochemical; conditions: buffer, pH 7.4, 5000 µM
[8] = biological target: T1, C-C chemokine receptor type 2; assay: (§3) Displacement of [3H]-CCR2-RA-(R) from human CCR2b expressed in human U2OS cell membranes assessed as radio ligand binding recovery at 10 times IC50 incubated for 2 hrs after pre-treatment with N-ethylmaleimide for 30 mins and followed by extensive washing and centrifugation cycles before addition of [3H]-CCR2-RA-[R] for 2 hrs by scintillation counting method; conditions: Cell membrane
Target sequence in this assay (P41597 whole entry, looked up): as above

[9] = biological target: T1, C-C chemokine receptor type 2; assay: as §3, with “iodoacetamide” for “N-ethylmaleimide”; conditions: Cell membrane
Target sequence in this assay (P41597 whole entry, looked up): as above

[10] = biological target: T1, C-C chemokine receptor type 2; assay: as §3, with “hrs” for “hrs after pre-treatment with N-ethylmaleimide for 30 mins and”; conditions: Cell membrane, filed as antagonist
Target sequence in this assay (P41597 whole entry, looked up): as above

CHO [11] = assay: as §1, with “C75S” for “C232S”; conditions: Cell membrane
CHO [12] = assay: as §1, with “[…]” for “C232S”; conditions: Cell membrane
[13] = GSH reactivity at 1 mM in presence of 80 uM reduced glutathione measured at 37 degC for over 4 hrs; assay type: physicochemical; conditions: 1000 µM
[14] = Displacement of [3H]-CCR2-RA-[R] from human CCR2 C70S/C75S/C232S mutant expressed in CHO cell membranes incubated for 2 hrs by scintillation counting method; set-up: species or system Cell membrane
[15] = biological target: T1, C-C chemokine receptor type 2; assay: Antagonist activity at human CCR2 expressed in human U2OS cell membranes as [35S]GTPgammaS binding level at 250 nM pre-incubated for 30 mins followed by drug wash out before CCL2 stimulation and followed by further incubation for 90 mins by scintillation counting method relative to control; assay type: functional; set-up: scale not given: the % may be the effect or the level left; conditions: Cell membrane, filed as antagonist; method in brief: as §2
Target sequence in this assay (P41597 whole entry, looked up): as above

[16] = biological target: T1, C-C chemokine receptor type 2; assay: as §1, with “from wild type” for “from”, “CCR2” for “CCR2 C232S mutant”; conditions: Cell membrane, filed as antagonist
Target sequence in this assay (P41597 whole entry, looked up): as above

[17] = Displacement of [3H]-CCR2-RA-[R] from human CCR2 C70S mutant expressed in CHO cell membranes incubated for 2 hrs by scintillation counting method; set-up: species or system Cell membrane
[18] = biological target: T1, C-C chemokine receptor type 2; assay: Displacement of [3H]-CCR2-RA-(R) from human CCR2b expressed in human U2OS cell membranes pre-incubated for 0 hrs before radio ligand addition and measured after 20 mins by scintillation counting method; set-up: species or system Cell membrane
Target sequence in this assay (P41597 whole entry): as the sequence (P41597 whole entry, looked up) above

[19] = biological target: T2, C-C chemokine receptor type 1 (Homo sapiens, UniProt P32246); assay: Antagonist activity at human CCR1 expressed in human U2OS cell membranes as inhibition of [35S]GTPgammaS binding pre-incubated for 30 mins before CCL3 stimulation and followed by further incubation for 90 mins by scintillation counting method; assay type: functional, Cell membrane
T2 sequence (P32246 whole entry): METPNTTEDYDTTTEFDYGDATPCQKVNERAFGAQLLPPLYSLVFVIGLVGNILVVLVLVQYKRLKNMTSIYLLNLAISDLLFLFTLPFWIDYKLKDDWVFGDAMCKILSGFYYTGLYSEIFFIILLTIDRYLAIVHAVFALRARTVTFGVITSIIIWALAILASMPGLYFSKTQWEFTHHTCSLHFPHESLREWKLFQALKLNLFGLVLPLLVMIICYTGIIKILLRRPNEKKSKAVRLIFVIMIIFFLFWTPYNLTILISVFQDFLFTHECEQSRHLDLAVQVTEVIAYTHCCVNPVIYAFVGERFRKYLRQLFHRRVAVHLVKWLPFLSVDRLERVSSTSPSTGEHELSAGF

[20] = biological target: T1, C-C chemokine receptor type 2; assay: Ratio of IC50 for antagonist activity at human CCR2 expressed in HEK293 cells assessed as inhibition of beta-arrestin recruitment pre-incubated for 20 mins followed by drug wash out before CCL2 stimulation and followed by further incubation for 90 mins by NanoBiT CCR2 assay to IC50 for antagonist activity at human CCR2 expressed in HEK293 cells assessed as inhibition of beta-arrestin recruitment pre-incubated for 20 mins before CCL2 stimulation and followed by further incubation for 90 mins by NanoBiT CCR2 assay
[21] = biological target: T1, C-C chemokine receptor type 2; assay: Antagonist activity at human CCR2 expressed in HEK293 cells assessed as inhibition of beta-arrestin recruitment pre-incubated for 20 mins before CCL2 stimulation and followed by further incubation for 90 mins by NanoBiT CCR2 assay based
Target sequence in this assay (P41597 whole entry): as the sequence (P41597 whole entry, looked up) above

[22] = biological target: T1, C-C chemokine receptor type 2; assay: Displacement of [3H]-CCR2-RA-(R) from human CCR2b expressed in human U2OS cell membranes pre-incubated for 4 hrs before radio ligand addition and measured after 20 mins by scintillation counting method; set-up: species or system Cell membrane
Target sequence in this assay (P41597 whole entry): as the sequence (P41597 whole entry, looked up) above

[23] = biological target: T1, C-C chemokine receptor type 2; assay: Antagonist activity at human CCR2 expressed in HEK293 cells assessed as inhibition of beta-arrestin recruitment pre-incubated for 20 mins followed by drug wash out before CCL2 stimulation and followed by further incubation for 90 mins by NanoBiT CCR2 assay based
Target sequence in this assay (P41597 whole entry): as the sequence (P41597 whole entry, looked up) above

CHO [24] = assay: as §1, with “C70S” for “C232S”; conditions: Cell membrane
[25] = Displacement of [3H]-CCR2-RA-[R] from human CCR2 C232S mutant expressed in CHO cell membranes incubated for 2 hrs by scintillation counting method; set-up: species or system Cell membrane

O=C(NCCNC(=O)c1ccc(S(=O)(=O)F)cc1)c1ccc(Oc2ccc(Cl)cc2NS(=O)(=O)c2ccc(Cl)c(C(F)(F)F)c2)cc1
Activity [1]: Dose-dependent effect
Ki ([1]; read-out: Ki): 89 nM
Ki ([1]; read-out: pKi (converted)): 63.1 nM

N#CSCCNC(=O)c1ccc(Oc2ccc(Cl)cc2NS(=O)(=O)c2ccc(Cl)c(C(F)(F)F)c2)cc1
Activity (CHO [2]; filed as antagonist): Active
IC50 [3]: 5 nM
pIC50 [3]: 8.4
IC50 [4]: 33 nM
inhibition [4]: Dose-dependent effect
Activity [5]: -5%
IC50 ([6]; read-out: IC50): 2 nM
IC50 ([6]; read-out: pIC50 (converted)): 1.58 nM
Stabilty [7]: > 6 h
Activity [1]: Dose-dependent effect
Ki ([1]; read-out: Ki): 4 nM
Activity [8]: inactive
Activity [9]: 93%
Activity [10]: 27%
Activity (CHO [11]; filed as antagonist): 30%
Activity (CHO [12]): inactive
Stabilty [13]: Stable
IC50 [14]: 16 nM
pIC50 [14]: 7.8
Activity [15]: -24%
Activity [16]: 9%
pIC50 [17]: 8.4
Ki ([18]; read-out: Ki): 2.4 nM
Ki ([18]; read-out: pKi (converted)): 2 nM
IC50 [19]: 5010 nM
Ratio IC50 [20]: 2.5
IC50 [21]: 4 nM
Ki ([22]; read-out: Ki): 0.7 nM
IC50 [23]: 10 nM
Activity (CHO [24]; filed as antagonist): Active
IC50 [25]: 1 nM
pIC50 [25]: 8.8

O=C(NCCN=C=S)c1ccc(Oc2ccc(Cl)cc2NS(=O)(=O)c2ccc(Cl)c(C(F)(F)F)c2)cc1
Activity [1]: Dose-dependent effect
Ki ([1]; read-out: Ki): 31 nM

C=CC(=O)NCCNC(=O)c1ccc(Oc2ccc(Cl)cc2NS(=O)(=O)c2ccc(Cl)c(C(F)(F)F)c2)cc1
Activity [1]: Dose-dependent effect
Ki ([1]; read-out: Ki): 22 nM

O=C(O)c1ccc(Oc2ccc(Cl)cc2NS(=O)(=O)c2ccc(Cl)c(Cl)c2)cc1
Activity (CHO [2]): 100%
inhibition [4]: Dose-dependent effect
Stabilty [7]: > 6 h
Activity [1]: Dose-dependent effect
Activity [8]: inactive
Activity [9]: 104%
Activity (CHO [11]): 100%
Activity (CHO [12]): inactive
Stabilty [13]: Unstable
Ki ([22]; read-out: pKi (converted)): 6.31 nM
Activity (CHO [24]): 100%
pIC50 [25]: 7.9
